Laboratory results from ChEMBL document CHEMBL4229460, “Design and biological evaluation of novel hybrids of 1, 5-diarylpyrazole and Chrysin for selective COX-2 inhibition” (Bioorg Med Chem, 2018).

Experiments:
[1] = biological target: Prostaglandin G/H synthase 1 (Homo sapiens, UniProt P23219); test: Inhibition of COX1 (unknown origin) using arachidonic acid as substrate pretreated for 10 mins followed by substrate addition and measured after 2 mins by ELISA; type: ADME
Homo sapiens = species on record: Homo sapiens; test: Selectivity index, ratio of IC50 for COX1 (unknown origin) to ratio of IC50 for COX2 (unknown origin)
How it was run: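 Enzyme ELISA kit: COX-1 or COX-2 preincubated with compound at 0, 1, 10 or 100 μM for 10 min at 37 °C in 0.1 M Tris-HCl pH 8.0, 5 mM EDTA, 2 mM phenol, 1 μM heme. Started with 100 μM arachidonic acid for 2 min at 37 °C, stopped with 1 M HCl. PGH₂ reduced by stannous chloride; PGF2α read by enzyme immunoassay at 450 nm. Index taken as the ratio of the COX IC50 values.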

MCF7 = test: Antiproliferative activity against human MCF7 cells after 48 hrs by MTT assay; type: functional, cell-based; settings: MCF7, 48 h
B16-F10 = test: Antiproliferative activity against mouse B16F10 cells after 48 hrs by MTT assay; type: functional, cell-based; settings: B16-F10, 48 h
How it was run: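 Cells kept in DMEM with 10% FBS, penicillin/streptomycin, 37 °C, 5% CO₂. Seeded at 5 × 10⁴ cells/well and allowed to adhere 12 h. Exposed to 0, 0.1, 1, 10 and 100 μM (final) for 48 h. Viability read by MTT reduction at OD 570 nm with 630 nm reference. IC50 reported as mean ± SD of three independent experiments.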

HeLa [2] = test: Antiproliferative activity against human HeLa cells after 48 hrs by MTT assay; type: functional, cell-based
HeLa [3] = test: Induction of apoptosis in human HeLa cells assessed as live cells at 2.5 uM after 24 hrs by Annexin-V-FITC/propidium iodide staining based flow cytometry (reference value: 94.6%); type: functional
How it was run: (§1)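 HeLa seeded at 2 × 10⁵ cells/well. Dose series was 0, 1.25, 2.5, 5 and 10 μM for 24 h; time course was 5 μM for 12, 24, 36 or 48 h. Trypsinized and washed in ice-cold PBS, then stained in binding buffer with Annexin V-FITC and PI for 10 min in the dark. Flow cytometry scored early (Annexin⁺/PI⁻) and late (Annexin⁺/PI⁺) apoptotic cells.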

HeLa [4] = test: Induction of apoptosis in human HeLa cells assessed as late apoptotic cells at 2.5 uM after 24 hrs by Annexin-V-FITC/propidium iodide staining based flow cytometry (reference value: 1.72%); type: functional; how it was run: as §1
HeLa [5] = test: Induction of apoptosis in human HeLa cells assessed as necrotic cells at 2.5 uM after 24 hrs by Annexin-V-FITC/propidium iodide staining based flow cytometry (reference value: 0.242%); type: functional; how it was run: as §1
HeLa [6] = test: Induction of apoptosis in human HeLa cells assessed as necrotic cells at 5 uM after 24 hrs by Annexin-V-FITC/propidium iodide staining based flow cytometry (reference value: 0.242 to 1.12%); type: functional
How it was run: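 HeLa cells in DMEM with 10% FBS, penicillin/streptomycin, 37 °C, 5% CO₂; seeded 2 × 10⁵ cells/well in six-well plates, treated at 0, 1.25, 2.5, 5 and 10 μM for 24 h, or at 5 μM for 12, 24, 36 or 48 h. Cells trypsinized, washed in ice-cold PBS, stained in binding buffer with Annexin V-FITC and PI for 10 min in the dark, then analyzed by flow cytometry.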

HeLa [7] = test: Induction of apoptosis in human HeLa cells assessed as live cells at 10 uM after 24 hrs by Annexin-V-FITC/propidium iodide staining based flow cytometry (reference value: 94.6%); type: functional; how it was run: as §1
HeLa [8] = test: Induction of apoptosis in human HeLa cells assessed as late apoptotic cells at 10 uM after 24 hrs by Annexin-V-FITC/propidium iodide staining based flow cytometry (reference value: 1.72%); type: functional; how it was run: as §1
HeLa [9] = test: Induction of apoptosis in human HeLa cells assessed as live cells at 5 uM after 12 hrs by Annexin-V-FITC/propidium iodide staining based flow cytometry (reference value: 95.1%); type: functional; how it was run: as §1
HeLa [10] = test: Induction of apoptosis in human HeLa cells assessed as late apoptotic cells at 5 uM after 12 hrs by Annexin-V-FITC/propidium iodide staining based flow cytometry (reference value: 2.57%); type: functional; how it was run: as §1
HeLa [11] = test: Induction of apoptosis in human HeLa cells assessed as necrotic cells at 5 uM after 12 hrs by Annexin-V-FITC/propidium iodide staining based flow cytometry (reference value: 1.12%); type: functional; how it was run: as §1
HeLa [12] = test: Induction of apoptosis in human HeLa cells assessed as early apoptotic cells at 5 uM after 36 hrs by Annexin-V-FITC/propidium iodide staining based flow cytometry (reference value: 1.24%); type: functional; how it was run: as §1
HeLa [13] = test: Induction of apoptosis in human HeLa cells assessed as late apoptotic cells at 5 uM after 36 hrs by Annexin-V-FITC/propidium iodide staining based flow cytometry (reference value: 2.57%); type: functional; how it was run: as §1
HeLa [14] = test: Induction of apoptosis in human HeLa cells assessed as live cells at 5 uM after 48 hrs by Annexin-V-FITC/propidium iodide staining based flow cytometry (reference value: 95.1%); type: functional; how it was run: as §1
HeLa [15] = test: Induction of apoptosis in human HeLa cells assessed as early apoptotic cells at 5 uM after 48 hrs by Annexin-V-FITC/propidium iodide staining based flow cytometry (reference value: 1.24%); type: functional; how it was run: as §1
HeLa [16] = test: Induction of apoptosis in human HeLa cells assessed as late apoptotic cells at 5 uM after 48 hrs by Annexin-V-FITC/propidium iodide staining based flow cytometry (reference value: 2.57%); type: functional; how it was run: as §1
HeLa [17] = test: Disruption of mitochondrial membrane potential in human HeLa cells assessed as collapse of the mitochondrial membrane potential at 1.25 uM after 12 hrs by JC1 staining based flow cytometry (reference value: 0.768%); type: functional
HeLa [18] = test: Disruption of mitochondrial membrane potential in human HeLa cells assessed as intact mitochondrial membrane at 2.5 uM after 12 hrs by JC1 staining based flow cytometry (reference value: 99.2%); type: functional
HeLa [19] = test: Disruption of mitochondrial membrane potential in human HeLa cells assessed as collapse of the mitochondrial membrane potential at 5 uM after 12 hrs by JC1 staining based flow cytometry (reference value: 0.768%); type: functional
HeLa [20] = test: Disruption of mitochondrial membrane potential in human HeLa cells assessed as intact mitochondrial membrane at 10 uM after 12 hrs by JC1 staining based flow cytometry (reference value: 99.2%); type: functional
HeLa [21] = test: Disruption of mitochondrial membrane potential in human HeLa cells after 12 hrs by JC1 staining based flow cytometry; type: functional, cell-based
HeLa [22] = test: Cell cycle arrest in human HeLa cells assessed as accumulation at G2/M phase at 1.25 uM after 24 hrs by propidium iodide staining based flow cytometry (reference value: 21.45%); type: functional
HeLa [23] = test: Cell cycle arrest in human HeLa cells assessed as accumulation at G1 phase at 2.5 uM after 24 hrs by propidium iodide staining based flow cytometry (reference value: 55.51%); type: functional
HeLa [24] = test: Cell cycle arrest in human HeLa cells assessed as accumulation at G1 phase at 10 uM after 24 hrs by propidium iodide staining based flow cytometry (reference value: 55.51%); type: functional
HeLa [25] = test: Cell cycle arrest in human HeLa cells assessed as accumulation at S phase at 10 uM after 24 hrs by propidium iodide staining based flow cytometry (reference value: 18.16%); type: functional

Sequence of Prostaglandin G/H synthase 1 (P23219 whole entry): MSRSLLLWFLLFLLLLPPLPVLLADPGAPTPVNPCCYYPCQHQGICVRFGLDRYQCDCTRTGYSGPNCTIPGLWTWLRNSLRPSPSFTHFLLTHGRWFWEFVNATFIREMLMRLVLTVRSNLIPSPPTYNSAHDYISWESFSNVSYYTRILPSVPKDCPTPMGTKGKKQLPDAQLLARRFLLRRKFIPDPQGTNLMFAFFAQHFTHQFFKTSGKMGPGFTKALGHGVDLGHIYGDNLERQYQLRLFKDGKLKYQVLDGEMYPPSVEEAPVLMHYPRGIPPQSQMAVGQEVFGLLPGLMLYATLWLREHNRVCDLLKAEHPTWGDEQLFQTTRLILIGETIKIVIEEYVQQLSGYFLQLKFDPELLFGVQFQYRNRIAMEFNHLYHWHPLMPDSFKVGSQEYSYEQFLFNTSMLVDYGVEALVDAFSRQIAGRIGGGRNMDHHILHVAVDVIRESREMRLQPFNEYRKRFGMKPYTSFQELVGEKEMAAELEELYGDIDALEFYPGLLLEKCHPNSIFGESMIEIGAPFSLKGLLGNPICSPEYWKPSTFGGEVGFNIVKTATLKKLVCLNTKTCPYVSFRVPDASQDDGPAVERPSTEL

Work on COc1ccc(-c2cc(COC(=O)COc3cc(O)c4c(=O)cc(-c5ccccc5)oc4c3)nn2-c2ccc(C)cc2)cc1 yielded an IC50 [1] of 47.5 µM, a Ratio IC50 (Homo sapiens) of 206 and an IC50 (MCF7) of 3.23 µM. For the same molecule, the IC50 (B16-F10) was 10.4 µM, the IC50 (HeLa [2]) was 1.12 µM and the Activity (HeLa [3]) was 74.5%. For the same molecule, the Activity (HeLa [4]) was 8.28%, the Activity (HeLa [5]) was 0.332% and the Activity (HeLa [6]) was 0.073 - 0.427%. It also gave an Activity (HeLa [7]) of 51.4%, an Activity (HeLa [8]) of 11.5% and an Activity (HeLa [9]) of 67.7%. The Activity (HeLa [10]) was 7.07%, the Activity (HeLa [11]) was 1.71% and the Activity (HeLa [12]) was 40.4%. For the same molecule, the Activity (HeLa [13]) was 7.82%, the Activity (HeLa [14]) was 18.1% and the Activity (HeLa [15]) was 73.2%. It also gave an Activity (HeLa [16]) of 7.54%, an Activity (HeLa [17]) of 3.1% and an Activity (HeLa [18]) of 93.4%. The Activity (HeLa [19]) was 9.32%, the Activity (HeLa [20]) was 86.5% and the Activity (HeLa [21]) was “Dose-dependent effect”. It also gave an Activity (HeLa [22]) of 13.65%, an Activity (HeLa [23]) of 67.88% and an Activity (HeLa [24]) of 76.02%. For the same molecule, the Activity (HeLa [25]) was 14.82%.
